# Laboratory results from ChEMBL document CHEMBL4351006, “A new exploration towards aminothiazolquinolone oximes as potentially multi-targeting antibacterial agents: Design, synthesis and evaluation acting on microbes, DNA, HSA and topoisomerase IV” (Eur J Med Chem, 2019).
# Tests used:
# Candida tropicalis = assay: Antifungal activity against Candida tropicalis assessed as reduction in fungal cell viability incubated for 24 hrs by two fold serial dilution method; format: functional
# Procedure, shortened: (§1)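 Broth two-fold serial dilution run to CLSI guidelines. Chloromycin, norfloxacin and fluconazole served as reference drugs.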
# Enterococcus faecalis = assay: Antibacterial activity against Enterococcus faecalis assessed as reduction in bacterial cell viability incubated for 24 hrs by two fold serial dilution method; format: functional; procedure, shortened: as §1
# Pseudomonas aeruginosa [1] = assay: Antibacterial activity against Pseudomonas aeruginosa ATCC 27853 assessed as reduction in bacterial cell viability incubated for 24 hrs by two fold serial dilution method; format: functional; conditions: ATCC 27853, 24 h; procedure, shortened: as §1
# Escherichia coli [2] = assay: Antibacterial activity against Escherichia coli ATCC 25922 assessed as reduction in bacterial cell viability incubated for 24 hrs by two fold serial dilution method; format: functional; conditions: ATCC 25922, 24 h; procedure, shortened: as §1
# Escherichia coli [3] = assay: Antibacterial activity against Escherichia coli assessed as reduction in bacterial cell viability incubated for 24 hrs by two fold serial dilution method; format: functional; procedure, shortened: as §1
# Acinetobacter baumannii = assay: Antibacterial activity against Acinetobacter baumannii assessed as reduction in bacterial cell viability incubated for 24 hrs by two fold serial dilution method; format: functional; procedure, shortened: as §1
# Pseudomonas aeruginosa [4] = assay: Antibacterial activity against Pseudomonas aeruginosa assessed as reduction in bacterial cell viability incubated for 24 hrs by two fold serial dilution method; format: functional; procedure, shortened: as §1
# Candida parapsilosis = assay: Antifungal activity against Candida parapsilosis ATCC 22019 assessed as reduction in fungal cell viability incubated for 24 hrs by two fold serial dilution method; conditions: Lodderomyces parapsilosis, ATCC 22019, 24 h
# Staphylococcus aureus [5] = assay: Antibacterial activity against methicillin resistant Staphylococcus aureus N315 assessed as reduction in bacterial cell viability incubated for 24 hrs by two fold serial dilution method; format: functional; conditions: N315, 24 h
# Procedure, shortened: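 MIC by two-fold serial dilution following CLSI, with chloromycin and norfloxacin as reference drugs.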
# Candida albicans [6] = assay: Antifungal activity against Candida albicans assessed as reduction in fungal cell viability incubated for 24 hrs by two fold serial dilution method; format: functional; procedure, shortened: as §1
# Staphylococcus aureus [7] = assay: Antibacterial activity against Staphylococcus aureus ATCC 25923 assessed as reduction in bacterial cell viability incubated for 24 hrs by two fold serial dilution method; format: functional; conditions: ATCC 25923, 24 h; procedure, shortened: as §1
# Klebsiella pneumoniae = assay: Antibacterial activity against Klebsiella pneumoniae assessed as reduction in bacterial cell viability incubated for 24 hrs by two fold serial dilution method; format: functional; procedure, shortened: as §1
# Staphylococcus aureus [8] = assay: Antibacterial activity against Staphylococcus aureus ATCC 29213 assessed as reduction in bacterial cell viability incubated for 24 hrs by two fold serial dilution method; format: functional; conditions: ATCC 29213, 24 h; procedure, shortened: as §1
# Aspergillus fumigatus = assay: Antifungal activity against Aspergillus fumigatus assessed as reduction in fungal cell viability incubated for 24 hrs by two fold serial dilution method; format: functional; procedure, shortened: as §1
# Staphylococcus aureus [9] = assay: Antibacterial activity against Staphylococcus aureus assessed as reduction in bacterial cell viability incubated for 24 hrs by two fold serial dilution method; format: functional; procedure, shortened: as §1
# Candida albicans [10] = assay: Antifungal activity against Candida albicans ATCC 90023 assessed as reduction in fungal cell viability incubated for 24 hrs by two fold serial dilution method; format: functional; conditions: ATCC 90023, 24 h; procedure, shortened: as §1
# Staphylococcus aureus [11] = assay: Antibacterial activity against methicillin resistant Staphylococcus aureus assessed as fold change after 16 serial passages at 0.5 times of MIC incubated for 12 hrs by sequential passaging method; format: functional
Compound,MIC (Candida tropicalis) [µM],MIC (Enterococcus faecalis) [µM],MIC (Pseudomonas aeruginosa [1]) [µM],MIC (Escherichia coli [2]) [µM],MIC (Escherichia coli [3]) [µM],MIC (Acinetobacter baumannii) [µM],MIC (Pseudomonas aeruginosa [4]) [µM],MIC (Candida parapsilosis) [µM],MIC (Staphylococcus aureus [5]) [µM],MIC (Candida albicans [6]) [µM],MIC (Staphylococcus aureus [7]) [µM],MIC (Klebsiella pneumoniae) [µM],MIC (Staphylococcus aureus [8]) [µM],MIC (Aspergillus fumigatus) [µM],MIC (Staphylococcus aureus [9]) [µM],MIC (Candida albicans [10]) [µM],fold change (FC) (Staphylococcus aureus [11])
CCn1cc(-c2csc(N)n2)c(=O)c2cc(F)c(N3CCN(C/C(C)=N/OCc4ccc(Cl)cc4Cl)CC3)cc21,424,424,848,848,424,848,848,848,424,848,848,848,848,424,848,106,
CCn1cc(-c2csc(N)n2)c(=O)c2cc(F)c(N3CCN(C/C(=N/OC)c4ccc(Cl)cc4)CC3)cc21,115,115,58,461,231,115,231,115,29,231,58,231,231,461,231,463,
CCn1cc(-c2csc(N)n2)c(=O)c2cc(N3CCN(C/C(=N/OC)c4ccc(Cl)cc4)CC3)c(Cl)cc21,448,448,448,448,448,448,448,448,224,448,224,448,224,448,224,224,
CCn1cc(-c2csc(N)n2)c(=O)c2cc(F)c(N3CCN(C/C(=N/OC)c4ccc(F)cc4F)CC3)cc21,460,460,460,460,460,460,460,920,230,920,460,460,460,460,460,460,
OC(Cn1cncn1)(Cn1cncn1)c1ccc(F)cc1F [FLUCONAZOLE],26,,,,,,,13,,13,,,,836,,7,
CCn1cc(-c2csc(N)n2)c(=O)c2cc(N3CCN(C/C(C)=N/O)CC3)c(Cl)cc21,278,139,555,278,69,278,139,278,139,69,17,139,139,278,35,139,
CCn1cc(C(=O)O)c(=O)c2cc(F)c(N3CCNCC3)cc21 [NORFLOXACIN],,13,2,25,50,25,6,,25,,3,13,3,,6,,16
CCn1cc(-c2csc(N)n2)c(=O)c2cc(N3CCN(C/C(=N/OC)c4ccc(F)cc4)CC3)c(Cl)cc21,58,58,58,58,14,115,461,58,14,231,58,231,58,29,29,58,
CCn1cc(-c2csc(N)n2)c(=O)c2cc(N3CCN(C/C(=N/OC)c4ccc(Cl)cc4Cl)CC3)c(Cl)cc21,422,211,422,422,422,422,422,422,211,422,422,422,211,422,422,845,
